In ChEMBL document CHEMBL1146292, “Dual serotonin transporter/histamine H3 ligands: Optimization of the H3 pharmacophore” (Bioorg Med Chem Lett, 2007):

Assays:
[1] = molecular target: Sodium-dependent serotonin transporter (Rattus norvegicus, UniProt P31652); test: Binding affinity to rat SERT
Outline: (§1)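 Means of at least three independent experiments, each run in triplicate; standard error of the mean reported.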

[2] = molecular target: Sodium-dependent serotonin transporter (Homo sapiens, UniProt P31645); test: Binding affinity to human SERT
[3] = molecular target: Histamine H3 receptor (Homo sapiens, UniProt Q9Y5N1); test: Binding affinity to human histamine H3 receptor; outline: as §1
[4] = system: Mus musculus; test: Effect on 5-HTP-induced head twitch in mouse at 10 mg/kg, ip after 1 hr relative to control; format: functional; details: route intraperitoneal
Outline: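 5-HTP-induced head-twitch model in mice. Test agent given at 10 mg/kg intraperitoneally, n = 4 per compound. Head twitches scored at 1 h and 24 h post-dose and expressed as percent of the control response.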

[5] = Drug level in mouse brain at 10 mg/kg, ip after 1 hr; format: ADME, organism-based; parameters: dose 10 mg/kg, route intraperitoneal; details: read-out: Drug uptake
Outline: (§2)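 Mice given a single 10 mg/kg intraperitoneal dose. Brain drug concentration measured at 1 h and at 24 h post-dose, n = 3.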

[6] = Drug level in mouse brain at 10 mg/kg, ip after 24 hrs; format: ADME, organism-based; parameters: dose 10 mg/kg, route intraperitoneal; details: read-out: Drug uptake; outline: as §2

Chain of Sodium-dependent serotonin transporter (Rattus norvegicus, UniProt P31652) (P31652 whole entry): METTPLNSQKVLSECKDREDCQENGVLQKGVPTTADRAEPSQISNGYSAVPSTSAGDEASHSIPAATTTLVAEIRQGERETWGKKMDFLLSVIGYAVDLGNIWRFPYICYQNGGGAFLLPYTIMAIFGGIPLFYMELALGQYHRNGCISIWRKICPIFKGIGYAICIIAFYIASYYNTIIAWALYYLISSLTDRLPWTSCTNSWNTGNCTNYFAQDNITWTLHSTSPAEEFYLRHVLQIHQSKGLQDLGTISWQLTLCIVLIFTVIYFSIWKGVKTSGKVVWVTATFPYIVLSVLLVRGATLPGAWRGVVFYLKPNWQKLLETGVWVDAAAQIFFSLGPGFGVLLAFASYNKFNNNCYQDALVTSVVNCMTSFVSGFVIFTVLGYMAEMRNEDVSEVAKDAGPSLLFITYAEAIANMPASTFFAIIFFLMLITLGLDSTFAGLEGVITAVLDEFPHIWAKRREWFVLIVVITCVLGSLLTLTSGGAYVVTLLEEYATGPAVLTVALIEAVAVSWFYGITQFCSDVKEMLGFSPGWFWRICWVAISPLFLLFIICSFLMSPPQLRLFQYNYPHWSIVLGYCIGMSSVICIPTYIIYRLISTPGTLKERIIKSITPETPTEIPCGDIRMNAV
Chain of Histamine H3 receptor (Q9Y5N1 whole entry): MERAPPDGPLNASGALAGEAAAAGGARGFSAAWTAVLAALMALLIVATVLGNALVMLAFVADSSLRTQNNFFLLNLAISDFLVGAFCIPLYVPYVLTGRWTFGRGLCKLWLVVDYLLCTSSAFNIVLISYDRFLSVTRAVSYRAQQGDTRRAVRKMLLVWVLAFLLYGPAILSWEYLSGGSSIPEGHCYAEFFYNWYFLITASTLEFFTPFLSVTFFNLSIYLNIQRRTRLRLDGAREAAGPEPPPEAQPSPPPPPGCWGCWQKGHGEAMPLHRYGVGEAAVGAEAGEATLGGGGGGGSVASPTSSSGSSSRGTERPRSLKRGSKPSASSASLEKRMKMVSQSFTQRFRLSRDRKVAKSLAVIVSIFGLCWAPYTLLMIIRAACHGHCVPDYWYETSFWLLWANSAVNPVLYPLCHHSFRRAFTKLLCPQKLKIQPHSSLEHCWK
Chain of Sodium-dependent serotonin transporter (Homo sapiens, UniProt P31645) (P31645 whole entry): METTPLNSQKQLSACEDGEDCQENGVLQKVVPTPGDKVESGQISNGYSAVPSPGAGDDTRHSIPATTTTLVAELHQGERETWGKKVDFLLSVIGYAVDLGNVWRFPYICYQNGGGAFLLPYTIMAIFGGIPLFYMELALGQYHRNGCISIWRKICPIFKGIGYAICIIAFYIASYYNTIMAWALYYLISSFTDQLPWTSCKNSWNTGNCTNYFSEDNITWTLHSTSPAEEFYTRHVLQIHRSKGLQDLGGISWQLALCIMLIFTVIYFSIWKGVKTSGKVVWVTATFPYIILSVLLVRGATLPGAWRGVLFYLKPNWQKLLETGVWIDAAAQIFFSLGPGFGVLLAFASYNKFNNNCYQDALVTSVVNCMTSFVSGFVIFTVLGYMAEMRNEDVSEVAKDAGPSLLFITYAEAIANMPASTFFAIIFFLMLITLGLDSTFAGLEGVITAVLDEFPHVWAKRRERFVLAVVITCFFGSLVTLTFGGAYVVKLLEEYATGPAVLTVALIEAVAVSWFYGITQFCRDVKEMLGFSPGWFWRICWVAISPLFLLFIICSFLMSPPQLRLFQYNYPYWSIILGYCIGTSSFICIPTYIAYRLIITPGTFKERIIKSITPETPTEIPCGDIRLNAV

SMILES | Ki [1] | Ki [2] | Ki [3] | Activity [4] | concentration at 1 h [5] | concentration at 24 h [6]
COc1ccc(C2CN(C)Cc3cc(OCCCN4CCC(C#N)CC4)ccc32)cc1 (centres undefined) | 5.3 nM | 5.3 nM | 7.4 nM |  |  | 
CCNCCCOc1ccc2c(c1)CN(C)CC2c1ccc(OC)cc1 (centres undefined) | 0.73 nM | 3.4 nM | 47 nM |  |  | 
COc1ccc(C2CN(C)Cc3cc(OCCCN4CCN(C5CC5)CC4)ccc32)cc1 (centres undefined) | 10 nM | 18 nM | 30 nM |  |  | 
COc1ccc(C2CN(C)Cc3cc(OCCCN4CCC(O)CC4)ccc32)cc1 (centres undefined) | 1.2 nM | 3.8 nM | 11 nM |  |  | 
COc1ccc(C2CN(C)Cc3cc(OCCCN4CCN(c5ccccc5O)CC4)ccc32)cc1 (centres undefined) | 5.7 nM | 7.2 nM | 1110 nM |  |  | 
COc1ccc(C2CN(C)Cc3cc(OCCCN4CCC(F)CC4)ccc32)cc1 (centres undefined) | 1.6 nM | 2.9 nM |  | >500% | 6.1 µM | 2.5 µM
COc1ccc(C2CN(C)Cc3cc(OCCCN4CCC(F)(F)C4)ccc32)cc1 (centres undefined) | 8 nM | 7.3 nM | 9.5 nM |  |  | 
COc1ccc(C2CN(C)Cc3cc(OCCCN4CCC(C(F)(F)F)CC4)ccc32)cc1 (centres undefined) | 19 nM | 14 nM | 40 nM |  |  | 
COc1ccc(C2CN(C)Cc3cc(OCCCN(C4CC4)C4CC4)ccc32)cc1 (centres undefined) | 7.6 nM | 9.7 nM | 7.4 nM |  |  | 
COc1ccc(C2CN(C)Cc3cc(OCCCN4CCN(c5ccc(C(F)(F)F)cc5)CC4)ccc32)cc1 (centres undefined) | 25 nM | 33 nM | 1440 nM |  |  | 
COc1ccc(C2CN(C)Cc3cc(OCCCN4CCN(C(C)C)CC4)ccc32)cc1 (centres undefined) | 1.3 nM | 1.8 nM | 9.7 nM |  |  | 
COc1ccc(C2CN(C)Cc3cc(OCCCN4CCN(C(=O)C(C)C)CC4)ccc32)cc1 (centres undefined) | 15 nM | 15 nM | 509 nM |  |  | 
COc1ccc(C2CN(C)Cc3cc(OCCCN4CCOCC4)ccc32)cc1 (centres undefined) | 4.8 nM | 6.5 nM | 3.8 nM | >500% | 12.5 µM | < 1 µM
COc1ccc(C2CN(C)Cc3cc(OCCCNC4CC4)ccc32)cc1 (centres undefined) | 3 nM | 19.3 nM | 38 nM |  |  | 
COc1ccc(C2CN(C)Cc3cc(OCCCN4CCN(C(=O)c5ccncc5)CC4)ccc32)cc1 (centres undefined) | 21 nM | 19 nM | 2840 nM |  |  | 
COc1ccc(C2CN(C)Cc3cc(OCCCN4CCC(CO)CC4)ccc32)cc1 (centres undefined) | 2 nM | 3.2 nM | 9.5 nM |  |  | 
COc1ccc(C2CN(C)Cc3cc(OCCCN4CCS(=O)(=O)CC4)ccc32)cc1 (centres undefined) | 6.3 nM | 12 nM | 106 nM |  |  | 
CCN1CCN(CCCOc2ccc3c(c2)CN(C)CC3c2ccc(OC)cc2)CC1 (centres undefined) | 1.5 nM |  | 12 nM |  |  | 
CCN(CC)CCCOc1ccc2c(c1)CN(C)CC2c1ccc(OC)cc1 (centres undefined) | 2.2 nM |  | 1.7 nM |  |  | 
COc1ccc(C2CN(C)Cc3cc(OCCCN4CCC4)ccc32)cc1 (centres undefined) | 1 nM | 4.8 nM |  |  |  | 
COc1ccc(C2CN(C)Cc3cc(OCCCN4CCN(C(=O)c5cccn5C)CC4)ccc32)cc1 (centres undefined) | 8.4 nM | 8.8 nM | 2610 nM |  |  | 
COc1ccc(C2CN(C)Cc3cc(OCCCN4CCN(c5ccncc5)CC4)ccc32)cc1 (centres undefined) | 5.3 nM | 4 nM | 3.3 nM |  |  | 
COc1ccc(C2CN(C)Cc3cc(OCCCN4CCN(C(C)=O)CC4)ccc32)cc1 (centres undefined) | 15 nM | 42 nM | 267 nM |  |  | 
COc1ccc(C2CN(C)Cc3cc(OCCCN4CCN(c5nccs5)CC4)ccc32)cc1 (centres undefined) | 2.7 nM | 5.3 nM | 268 nM |  |  | 
COc1ccc(C2CN(C)Cc3cc(OCCCN4CCCC(F)(F)C4)ccc32)cc1 (centres undefined) | 10 nM | 8.2 nM |  |  |  | 
COc1ccc(C2CN(C)Cc3cc(OCCCN4CCN(c5ccc(C#N)cc5)CC4)ccc32)cc1 (centres undefined) | 3.3 nM | 8 nM | 144 nM |  |  | 
COc1ccc(C2CN(C)Cc3cc(OCCCN4CC(F)(F)C4)ccc32)cc1 (centres undefined) |  | 2.9 nM | 69 nM |  |  | 
COc1ccc(C2CN(C)Cc3cc(OCCCN4CCC(F)(F)CC4)ccc32)cc1 (centres undefined) | 5.7 nM | 6.5 nM | 8.7 nM |  |  | 
